Here are results for four compounds from ChEMBL document CHEMBL1155010, “Synthesis and biological evaluation of substituted [18F]imidazo[1,2-a]pyridines and [18F]pyrazolo[1,5-a]pyrimidines for the study of the peripheral benzodiazepine receptor using positron emission tomography” (J Med Chem, 2008).

A short description of data set [1]: Displacement of [3H]flumazenil from central benzodiazepine receptor in rat brain cortex membrane. Format: cell membranes. The method in brief:
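Rat brain cortex membranes (100-150 µg protein) were incubated in triplicate at 25 °C for 45 min with [3H]flumazenil (2 nM) and 7 ligand concentrations (10^-10 to 10^-5 M). Nonspecific binding was set with flumazenil 20 µM. Assays were filtered, washed with ice-cold Tris/HCl pH 7.4 and counted. Ki was derived from IC50 by Cheng-Prusoff.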
On the technique in general: Loss of bound radioactivity is the signal in a displacement assay; it reports binding, not function.

Data set [2] addresses T1, Translocator protein (Rattus norvegicus, UniProt P16257). Kind of data set: Displacement of [3H]Ro 5-4864 from peripheral benzodiazepine receptor in rat kidney membrane. Format: cell membranes.
For data set [3], the target named is T1, Translocator protein. Put plainly: Displacement of [3H]PK11195 from peripheral benzodiazepine receptor in rat kidney membrane. Format: cell membranes.
Data set [4] in a line: Lipophilicity, log p at pH 7.5. Format: physicochemical. The settings on record: buffer. In outline:
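RP-HPLC on a C18 column with methanol/0.1 M phosphate buffer pH 7.5 (60/40) at 1 mL/min. Samples were dissolved in methanol. log P7.5 was estimated by comparing retention time with that of reference compounds of known log P.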

Data set [5] has as its system Blood. Kind of data set: Biodistribution in Sprague-Dawley rat blood at 1 MBq, iv after 1 hr. Format: ADME, organism-based. Particulars: in vivo. The method in brief:
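Male SD rats, 8-10 weeks old, given 1 MBq [18F]radiotracer by tail-vein injection in 0.1 mL. Groups of 4 killed (CO2, then cervical fracture) at 0.25, 0.5, 1 and 4 h post-injection. Tissues weighed and gamma-counted against a diluted standard of the injected solution. Activity expressed as %ID per gram wet tissue.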

The subject of data set [6] is Liver. Put plainly: Biodistribution in Sprague-Dawley rat liver assessed per gram of tissue at 1 MBq, iv after 4 hrs. Format: ADME, organism-based. The settings on record: in vivo. The method in brief: (§1)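 Male SD rats aged 8-10 weeks got 1 MBq [18F]tracer by tail vein in 0.1 mL. Groups of n = 4 were killed (CO2, then cervical fracture) at 0.25, 0.5, 1 and 4 h. Organs were weighed and gamma counted against a diluted standard of the injectate. Results are %ID per gram wet tissue, mean with standard deviation.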

Data set [7] is described as follows: Metabolic stability in Sprague-Dawley rat plasma assessed as drug remaining at 30 MBq after 0.25 hrs by Radio-HPLC analysis. The settings on record: read-out: Stability. Format: ADME, cell-free. In outline:
(§2)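 Rats received 30 MBq tracer and were sampled at 0.25, 0.5, 1 and 4 h. Plasma was diluted with water containing unlabeled carrier and KF and injected directly. Frontal cortex or olfactory bulb was sonicated in acetonitrile/water 1:1 with carrier and KF, centrifuged, and the supernatant diluted. Radio-HPLC used a precolumn switched to C18 with a CH3CN/0.05 M sodium acetate pH 5.5 gradient. Result is % parent remaining.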

For data set [8], the system named is Kidney. Kind of data set: Biodistribution in Sprague-Dawley rat kidney assessed per gram of tissue at 1 MBq, iv after 4 hrs. Format: ADME, organism-based. The settings on record: in vivo. In outline: as §1
Data set [9] deals with Spleen. Put plainly: Biodistribution in Sprague-Dawley rat spleen assessed per gram of tissue at 1 MBq, iv after 0.25 hrs. Format: ADME, organism-based. The settings on record: in vivo. In outline:
as §1

Data set [10] concerns Lung. Put plainly: Biodistribution in Sprague-Dawley rat lungs assessed per gram of tissue at 1 MBq, iv after 1 hr. Particulars: in vivo. Format: ADME, organism-based. In outline: as §1
In data set [11] the test system is Liver. Kind of data set: Biodistribution in Sprague-Dawley rat liver assessed per gram of tissue at 1 MBq, iv after 1 hr. Format: ADME, organism-based. Particulars: in vivo. The method in brief:
as §1

For data set [12], the system named is Lung. Put plainly: Biodistribution in Sprague-Dawley rat lungs assessed per gram of tissue at 1 MBq, iv after 4 hrs. Format: ADME, organism-based. Particulars: in vivo. In outline: as §1
Data set [13] relates to Lung. Kind of data set: Biodistribution in Sprague-Dawley rat lungs assessed per gram of tissue at 1 MBq, iv after 0.25 hrs. Format: ADME, organism-based. The settings on record: in vivo. The method in brief: as §1
For data set [14], the system named is Kidney. Kind of data set: Biodistribution in Sprague-Dawley rat kidney assessed per gram of tissue at 1 MBq, iv after 0.25 hrs. Format: ADME, organism-based. The settings on record: in vivo. In outline: as §1
Data set [15] deals with Blood. Kind of data set: Biodistribution in Sprague-Dawley rat blood at 1 MBq, iv after 0.25 hrs. The settings on record: in vivo. Format: ADME, organism-based. In outline:
as §1

The nature of data set [16]: Metabolic stability in Sprague-Dawley rat frontal cortex assessed as drug remaining at 30 MBq after 0.25 hrs by Radio-HPLC analysis. Format: ADME, tissue-based. The settings on record: read-out: Stability. The method in brief: as §2
Data set [17] relates to Adrenal. Put plainly: Biodistribution in Sprague-Dawley rat adrenals assessed per gram of tissue at 1 MBq, iv after 1 hr. Format: ADME, organism-based, Adrenal tissue. The settings on record: in vivo. The method in brief: as §1
Data set [18] deals with Heart. Kind of data set: Biodistribution in Sprague-Dawley rat heart assessed per gram of tissue at 1 MBq, iv after 4 hrs. The settings on record: in vivo. Format: ADME, organism-based. In outline:
as §1

Data set [19] concerns Femur. Put plainly: Biodistribution in Sprague-Dawley rat femur at 1 MBq, iv after 4 hrs. The settings on record: in vivo. Format: ADME, organism-based. The method in brief: as §1
Data set [20] deals with Adrenal. Put plainly: Biodistribution in Sprague-Dawley rat adrenals assessed per gram of tissue at 1 MBq, iv after 4 hrs. Format: ADME, organism-based, Adrenal tissue. Particulars: in vivo. The method in brief:
as §1

Data set [21] can be described thus: Biodistribution in Sprague-Dawley rat testis assessed per gram of tissue at 1 MBq, iv after 0.25 hrs. Format: ADME, organism-based. Particulars: in vivo. The method in brief: as §1
Data set [22] has as its system Liver. Kind of data set: Biodistribution in Sprague-Dawley rat liver assessed per gram of tissue at 1 MBq, iv after 0.25 hrs. Format: ADME, organism-based. Particulars: in vivo. The method in brief:
as §1

Data set [23] in a line: Metabolic stability in Sprague-Dawley rat frontal cortex assessed as drug remaining at 30 MBq after 4 hrs by Radio-HPLC analysis. Format: ADME, tissue-based. Particulars: read-out: Stability. The method in brief:
as §2

For data set [24], the system named is Heart. Put plainly: Biodistribution in Sprague-Dawley rat heart assessed per gram of tissue at 1 MBq, iv after 1 hr. Format: ADME, organism-based. Particulars: in vivo. In outline:
as §1

Data set [25] relates to Spleen. Put plainly: Biodistribution in Sprague-Dawley rat spleen assessed per gram of tissue at 1 MBq, iv after 0.5 hrs. Format: ADME, organism-based. The settings on record: in vivo. In outline: as §1
The test system of data set [26] is Kidney. Put plainly: Biodistribution in Sprague-Dawley rat kidney assessed per gram of tissue at 1 MBq, iv after 0.5 hrs. The settings on record: in vivo. Format: ADME, organism-based. In outline: as §1
A short description of data set [27]: Biodistribution in Sprague-Dawley rat testis assessed per gram of tissue at 1 MBq, iv after 0.5 hrs. Format: ADME, organism-based. The settings on record: in vivo. In outline: as §1
Data set [28] has as its system Lung. Put plainly: Biodistribution in Sprague-Dawley rat lungs assessed per gram of tissue at 1 MBq, iv after 0.5 hrs. Format: ADME, organism-based. The settings on record: in vivo. The method in brief:
as §1

Data set [29] deals with Adrenal. Put plainly: Biodistribution in Sprague-Dawley rat adrenals assessed per gram of tissue at 1 MBq, iv after 0.25 hrs. Format: ADME, organism-based, Adrenal tissue. The settings on record: in vivo. The method in brief: as §1
Data set [30] concerns Blood. Put plainly: Biodistribution in Sprague-Dawley rat blood at 1 MBq, iv after 4 hrs. Format: ADME, organism-based. Particulars: in vivo. The method in brief: as §1
Data set [31] relates to Spleen. Kind of data set: Biodistribution in Sprague-Dawley rat spleen assessed per gram of tissue at 1 MBq, iv after 4 hrs. Format: ADME, organism-based. Particulars: in vivo. In outline:
as §1

Data set [32] has as its system Adrenal. Put plainly: Biodistribution in Sprague-Dawley rat adrenals assessed per gram of tissue at 1 MBq, iv after 0.5 hrs. Format: ADME, organism-based, Adrenal tissue. Particulars: in vivo. The method in brief:
as §1

Data set [33] concerns Kidney. Put plainly: Biodistribution in Sprague-Dawley rat kidney assessed per gram of tissue at 1 MBq, iv after 1 hr. Format: ADME, organism-based. Particulars: in vivo. In outline:
as §1

The subject of data set [34] is Liver. Put plainly: Biodistribution in Sprague-Dawley rat liver assessed per gram of tissue at 1 MBq, iv after 0.5 hrs. Format: ADME, organism-based. Particulars: in vivo. The method in brief:
as §1

The subject of data set [35] is Spleen. Put plainly: Biodistribution in Sprague-Dawley rat spleen assessed per gram of tissue at 1 MBq, iv after 1 hr. Format: ADME, organism-based. Particulars: in vivo. The method in brief: as §1
A short description of data set [36]: Biodistribution in Sprague-Dawley rat testis assessed per gram of tissue at 1 MBq, iv after 4 hrs. Format: ADME, organism-based. Particulars: in vivo. In outline: as §1
The test system of data set [37] is Femur. Kind of data set: Biodistribution in Sprague-Dawley rat femur at 1 MBq, iv after 0.25 hrs. Format: ADME, organism-based. Particulars: in vivo. In outline: as §1
The subject of data set [38] is Heart. Kind of data set: Biodistribution in Sprague-Dawley rat heart assessed per gram of tissue at 1 MBq, iv after 0.25 hrs. Format: ADME, organism-based. The settings on record: in vivo. In outline: as §1
Data set [39] has as its system Heart. Kind of data set: Biodistribution in Sprague-Dawley rat heart assessed per gram of tissue at 1 MBq, iv after 0.5 hrs. Format: ADME, organism-based. Particulars: in vivo. The method in brief:
as §1

Data set [40] is described as follows: Biodistribution in Sprague-Dawley rat testis assessed per gram of tissue at 1 MBq, iv after 1 hr. Format: ADME, organism-based. The settings on record: in vivo. The method in brief: as §1

T1 sequence (P16257 whole entry, looked up): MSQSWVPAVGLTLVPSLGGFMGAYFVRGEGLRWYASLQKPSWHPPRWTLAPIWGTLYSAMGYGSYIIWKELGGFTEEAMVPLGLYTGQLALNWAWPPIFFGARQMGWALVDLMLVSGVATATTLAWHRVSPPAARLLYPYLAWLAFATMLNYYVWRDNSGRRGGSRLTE

In general, Ki refers to a measure of affinity in units of concentration, obtained from inhibition or displacement. Read a high Ki as a looser hold on the target. As a reminder, the logD is lipophilicity at a set pH, counting ionised and neutral species. Lower therefore signals a more hydrophilic compound. Regarding `CCN(CC)C(=O)Cc1c(-c2ccc(OCCCF)cc2)nc2ccc(Cl)cn12`, the figures for the inhibition constant (Ki) in data set [1], in data set [2] and in [3] were 0.8 µM, 0.0042 µM and 0.0037 µM, respectively. In data set [4], this compound returned a logD of 3.2.
`CCN(CC)C(=O)Cc1c(-c2ccc(OCCCF)cc2)nn2c(C)cc(C)nc12` yielded a Ki in [1] of more than 5 µM. The compound also had a logD in data set [4] of 3.2.
On to `CCN(CC)C(=O)Cc1c(-c2ccc(OCCC[18F])cc2)nn2c(C)cc(C)nc12`, for which the Drug uptake in [5] stood at 0.1 % ID/g; in data set [6], 0.38 %ID; in [8] it was 3.2 %ID; in data set [9], 5.5 %ID; in data set [10], 7.1 %ID; in [11], 0.69 %ID. The Drug uptake in data set [12] is recorded as 3.3 %ID; in data set [13], 20 %ID; in [14], 5.5 %ID; in [15] it was 0.3 % ID/g; in data set [17], 11 %ID; in data set [18], 5.8 %ID. The Drug uptake in [19] was 2.2 % ID/g; in [20], 12.2 %ID; in data set [21] it was 0.27 %ID; in data set [22], 1.08 %ID; in data set [24], 8.7 %ID; in data set [25] it was 5.5 %ID. Besides, the Drug uptake came out at 4.9 %ID in data set [26]; 0.28 %ID in data set [27]; 12.4 %ID in data set [28]; 8 %ID in [29]; 0.1 % ID/g in [30]; 3.6 %ID in data set [31]. In addition, the Drug uptake in data set [32] is reported as 7.9 %ID; in data set [33], 4.7 %ID; in [34], 0.98 %ID; in data set [35], 5.1 %ID; in data set [36], 0.43 %ID; in data set [37], 0.6 % ID/g. Besides, the values for the Drug uptake in data set [38], in [39] and in data set [40] were 9 %ID, 9 %ID and 0.32 %ID, respectively. Further, the figures for the remaining at 0.25 h in data set [7] and in data set [16] were 10% and 55%, respectively. Besides, in data set [23], the remaining at 4 h came out at 30%.
For the compound `CCN(CC)C(=O)Cc1c(-c2ccc(OCCF)cc2)nn2c(C)cc(C)nc12` [DPA-714], the Ki in data set [1] was more than 5 µM. Further, in data set [4], the logD was 2.5.
